The source of these data is ChEMBL document CHEMBL1921692 (J Med Chem, 2011).

Activity calls are given as the source filed them.

Series [1] addresses T1, Growth hormone secretagogue receptor type 1 (Homo sapiens, UniProt Q92847). Briefly: Displacement of [125I-His9]-ghrelin from human GRLN receptor by radioligand binding assay. In a few lines: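 Competitive binding on isolated membranes expressing GRLN, with 125I-His-9 octanoylated ghrelin as radioligand.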
In general terms: Loss of bound radioactivity is the signal in a displacement assay; it reports binding, not function.

Series [2] concerns the target T1, Growth hormone secretagogue receptor type 1. Description: Agonist activity at human GRLN receptor expressed in HEK293 cells assessed as calcium binding by Ca2+ bioluminescence aequorin assay. Type of series: functional, cell-based. The gist of the method: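 HEK-293 cells expressing human GRLN. Ca2+ bioluminescence read out by aequorin. Duplicate samples, maximum tolerated interassay variability ±10%. Full agonism defined as maximal response >70% of that of octanoylated human ghrelin.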

Series [3] in a line: Cmax in Sprague-Dawley rat at 8 mg/kg, po. The class given is ADME, organism-based. The arrangement: dose 8 mg/kg, route oral. The following applies: in vivo. The gist of the method:
(§1)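 Male Sprague−Dawley rats (250 ± 20 g), 3 per compound in a single experiment, gavage 8 mg/kg in physiological saline. Blood taken at 12 time points over 6 h into K3EDTA tubes. Plasma stored at −20 °C, assayed by LC-MS/MS, noncompartmental analysis.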

Series [4] in a line: AUC (0 to infinity) in Sprague-Dawley rat at 8 mg/kg, po. The class given is ADME, organism-based. Details: time infinity, dose 8 mg/kg, route oral. The following applies: plasma. In a few lines:
as §1

A short description of series [5]: Permeability across mucosal to serosal side in human Caco2 cells. Type of series: ADME, cell-based. The note with it: Caco-2, read-out: permeability. (Caco-2 cells form a polarised layer with tight junctions and transporters.)
Series [6] is described as follows: Permeability across serosal to mucosal side human Caco2 cells. Type of series: ADME, cell-based. The note with it: Caco-2, read-out: permeability.
Series [7] is described as follows: Drug metabolism in rat liver microsomes after 15 mins. The note with it: read-out: Drug metabolism. Type of series: ADME, Microsome. On the technique in general: Microsomes from liver hold many membrane-bound enzymes, among them those of drug oxidation.
The next series deals with Cytochrome P450 3A4 (Homo sapiens, UniProt P08684). Description: Inhibition of human CYP3A4. Type of series: ADME.
Chain of Cytochrome P450 3A4 (P08684 whole entry): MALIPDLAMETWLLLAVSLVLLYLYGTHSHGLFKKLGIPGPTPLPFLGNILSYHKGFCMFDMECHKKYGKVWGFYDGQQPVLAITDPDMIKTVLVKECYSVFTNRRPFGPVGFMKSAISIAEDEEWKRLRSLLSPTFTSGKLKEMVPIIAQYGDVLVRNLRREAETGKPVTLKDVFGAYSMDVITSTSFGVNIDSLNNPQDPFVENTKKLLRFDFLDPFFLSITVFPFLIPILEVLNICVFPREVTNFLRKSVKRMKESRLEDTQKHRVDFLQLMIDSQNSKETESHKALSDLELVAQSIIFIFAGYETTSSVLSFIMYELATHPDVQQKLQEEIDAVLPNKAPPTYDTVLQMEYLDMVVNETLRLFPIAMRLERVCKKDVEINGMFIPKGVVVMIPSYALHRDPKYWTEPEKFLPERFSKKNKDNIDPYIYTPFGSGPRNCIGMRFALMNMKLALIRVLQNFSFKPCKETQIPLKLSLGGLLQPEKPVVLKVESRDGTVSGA
A further series has as its target Cytochrome P450 2D6 (Homo sapiens, UniProt P10635). Briefly: Inhibition of human CYP2D6. The class given is ADME.
A further series addresses Cytochrome P450 2C9 (Homo sapiens, UniProt P11712). Description: Inhibition of human CYP2C9. The class given is ADME.
The next series concerns the target Cytochrome P450 2C19 (Homo sapiens, UniProt P33261). Description: Inhibition of human CYP2C19. Type of series: ADME.
Another series has as its target T2, Cytochrome P450 1A2 (Homo sapiens, UniProt P05177).
T2 sequence (P05177 whole entry): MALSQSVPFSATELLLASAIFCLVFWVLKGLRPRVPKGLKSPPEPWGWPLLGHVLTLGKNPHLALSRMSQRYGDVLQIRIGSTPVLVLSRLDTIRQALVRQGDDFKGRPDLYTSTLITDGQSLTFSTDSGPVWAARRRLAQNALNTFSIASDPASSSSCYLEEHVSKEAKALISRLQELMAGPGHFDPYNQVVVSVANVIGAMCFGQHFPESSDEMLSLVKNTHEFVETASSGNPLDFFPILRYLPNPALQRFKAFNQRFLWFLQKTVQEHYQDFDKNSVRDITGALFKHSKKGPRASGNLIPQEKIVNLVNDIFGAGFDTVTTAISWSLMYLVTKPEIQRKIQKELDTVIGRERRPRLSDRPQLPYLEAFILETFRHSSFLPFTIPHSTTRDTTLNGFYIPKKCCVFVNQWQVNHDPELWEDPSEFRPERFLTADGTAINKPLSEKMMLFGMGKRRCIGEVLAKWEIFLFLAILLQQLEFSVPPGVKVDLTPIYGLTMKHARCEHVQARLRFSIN
Briefly: Inhibition of human CYP1A2. Type of series: ADME.

The nature of series [8]: Cmax in cynomolgus monkey at 8 mg/kg, po. Type of series: ADME, organism-based, Macaca fascicularis. The arrangement: dose 8 mg/kg, route oral. The following applies: in vivo.
Another series deals with Salmonella typhimurium. Briefly: Induction of mutagenicity in Salmonella Typhimurium up to 5000 ug/plate by Ames test. The class given is toxicity, organism-based. The following applies: salmonella enterica subsp. enterica serovar typhimurium. The gist of the method:
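Ames test run up to 5000 μg/plate.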

The nature of series [9]: Dissociation constant, pKa of the compound. The class given is physicochemical.
In series [10] the test system is Rattus norvegicus. Description: Induction of gastric emptying in overnight-fasted iv dosed Wistar rat measured after 15 mins by […] analysis. Type of series: functional, organism-based, Stomach. The gist of the method:
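Overnight-fasted male Wistar rats (200 ± 20 g), N = 5 per point. Compound given IV in 9% 2-hydroxypropyl-β-cyclodextrin together with an oral 2% methylcellulose meal containing 0.05% phenol red (2 mL). Sacrifice 15 min later; phenol red left in stomach read at 560 nm. […] Metoclopramide positive control at 10 mg/kg IV.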

Series [11] deals with Cynomolgus monkey. Briefly: Oral bioavailability in cynomolgus monkey at […]. The following applies: in vivo.
Series [12] has as its system Cynomolgus monkey. Description: AUC (0 to infinity) in cynomolgus monkey at […], po. The note with it: in vivo.
Series [13] is described as follows: Oral bioavailability in Sprague-Dawley rat at 8 mg/kg. The following applies: in vivo.
Series [14] in a line: Drug excretion in Sprague-Dawley rat assessed as unchanged recovery in feces at 6 mg/kg, iv measured after 30 mins. The following applies: faeces.
Series [15] has as its target motilin receptor (Homo sapiens) (UniProt O43193). Briefly: Selectivity ratio of EC50 for human motilin receptor to EC50 for human GRLN receptor.
Series [16] can be described thus: Elimination half life in Sprague-Dawley rat at 2 m/kg, iv. The following applies: in vivo, read-out: beta t1/2. Type of series: ADME, organism-based.
A short description of series [17]: Volume of distribution at steady state in Sprague-Dawley rat at 2 m/kg, iv. The class given is ADME, organism-based. The following applies: in vivo, read-out: Vdss.
Series [18] in a line: Clearance in Sprague-Dawley rat at 2 m/kg, iv. Type of series: ADME, organism-based. The note with it: in vivo.
Series [19] can be described thus: Half life in human liver microsomes. Type of series: ADME, Microsome.
Series [20] can be described thus: Clearance in cynomolgus monkey at 0.5 mg/kg, iv. The following applies: in vivo.
Series [21] can be described thus: Elimination half life in cynomolgus monkey at 0.5 mg/kg, iv. The following applies: in vivo, read-out: beta t1/2.
Series [22] in a line: Volume of distribution at steady state in cynomolgus monkey at 0.5 mg/kg, iv. The following applies: in vivo, read-out: Vdss.
In series [23] the target is T1, Growth hormone secretagogue receptor type 1. Description: Partial agonist activity at GRLN receptor at 3 uM by aequorin assay. Type of series: functional. The gist of the method: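 Aequorin Ca2+ bioluminescence in HEK-293 cells expressing human GRLN. Response at a 3 μM test concentration expressed relative to the maximal response to octanoylated human ghrelin.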

Series [24] has as its system Rattus norvegicus. Description: Induction of gastric emptying in overnight-fasted po dosed Wistar rat administered 30 mins prior methylcellulose meal by […] analysis. The class given is functional, organism-based. The following applies: Stomach.

T1 sequence (Q92847 whole entry): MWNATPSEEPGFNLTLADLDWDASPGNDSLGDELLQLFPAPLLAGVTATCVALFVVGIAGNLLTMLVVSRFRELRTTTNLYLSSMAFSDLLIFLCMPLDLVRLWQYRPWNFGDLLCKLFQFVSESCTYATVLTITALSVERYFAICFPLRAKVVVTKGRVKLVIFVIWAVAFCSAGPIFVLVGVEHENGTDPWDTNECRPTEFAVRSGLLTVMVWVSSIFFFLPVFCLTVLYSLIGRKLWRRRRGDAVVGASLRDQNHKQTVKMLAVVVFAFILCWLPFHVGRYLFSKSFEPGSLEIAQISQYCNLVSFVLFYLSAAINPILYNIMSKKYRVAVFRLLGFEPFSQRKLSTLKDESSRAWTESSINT
Chain of Cytochrome P450 2C9 (P11712 whole entry): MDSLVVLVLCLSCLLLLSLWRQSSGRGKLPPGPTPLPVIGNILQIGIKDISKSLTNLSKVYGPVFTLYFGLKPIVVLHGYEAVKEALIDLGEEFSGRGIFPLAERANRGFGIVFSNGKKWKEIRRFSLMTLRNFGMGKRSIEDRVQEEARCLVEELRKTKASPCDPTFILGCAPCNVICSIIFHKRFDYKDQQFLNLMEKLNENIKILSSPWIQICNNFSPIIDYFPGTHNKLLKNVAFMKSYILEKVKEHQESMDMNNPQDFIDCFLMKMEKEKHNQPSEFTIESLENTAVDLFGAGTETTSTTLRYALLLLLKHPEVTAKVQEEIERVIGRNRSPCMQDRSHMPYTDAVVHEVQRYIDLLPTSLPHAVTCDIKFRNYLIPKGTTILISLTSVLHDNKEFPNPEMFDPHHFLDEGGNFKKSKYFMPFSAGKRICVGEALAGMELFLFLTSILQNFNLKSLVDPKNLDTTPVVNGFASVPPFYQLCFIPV
Chain of Cytochrome P450 2C19 (P33261 whole entry): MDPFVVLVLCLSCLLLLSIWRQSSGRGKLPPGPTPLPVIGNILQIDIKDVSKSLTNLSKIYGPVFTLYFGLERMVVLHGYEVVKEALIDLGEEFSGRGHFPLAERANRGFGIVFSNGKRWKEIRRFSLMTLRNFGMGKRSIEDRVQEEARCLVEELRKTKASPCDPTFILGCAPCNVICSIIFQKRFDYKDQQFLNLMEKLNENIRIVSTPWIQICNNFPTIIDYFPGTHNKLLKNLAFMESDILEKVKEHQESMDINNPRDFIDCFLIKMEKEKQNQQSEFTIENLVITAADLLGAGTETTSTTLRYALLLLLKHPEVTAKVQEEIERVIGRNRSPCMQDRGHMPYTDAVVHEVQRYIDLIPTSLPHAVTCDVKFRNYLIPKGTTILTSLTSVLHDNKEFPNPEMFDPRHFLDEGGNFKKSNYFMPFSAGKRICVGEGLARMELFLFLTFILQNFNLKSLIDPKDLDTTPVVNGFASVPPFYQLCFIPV
Chain of Cytochrome P450 2D6 (P10635 whole entry): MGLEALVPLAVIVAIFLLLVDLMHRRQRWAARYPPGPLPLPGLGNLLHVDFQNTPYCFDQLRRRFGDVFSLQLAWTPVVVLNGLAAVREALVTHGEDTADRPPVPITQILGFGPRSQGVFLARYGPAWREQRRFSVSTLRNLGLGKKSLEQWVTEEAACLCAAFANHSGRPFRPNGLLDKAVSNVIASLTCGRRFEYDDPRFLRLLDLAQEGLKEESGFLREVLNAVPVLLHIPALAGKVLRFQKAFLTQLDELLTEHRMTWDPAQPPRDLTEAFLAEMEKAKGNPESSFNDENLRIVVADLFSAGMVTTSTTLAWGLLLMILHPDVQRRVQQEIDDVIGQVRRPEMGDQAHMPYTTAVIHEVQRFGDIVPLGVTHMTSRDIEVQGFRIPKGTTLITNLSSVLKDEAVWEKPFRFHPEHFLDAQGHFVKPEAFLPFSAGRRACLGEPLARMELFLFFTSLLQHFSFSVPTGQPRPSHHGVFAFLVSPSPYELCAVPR

One may read the Ki as the dissociation constant of the complex between target and ligand, obtained from inhibition or displacement. As a reminder, the Cmax is the peak of the concentration-time curve. As usually defined, the AUC(0-inf) is the area under the concentration-time curve extrapolated to infinity. A word on the IC50: it is the concentration at which inhibition is half-maximal. One may read the pKa as the negative logarithm of the acid dissociation constant. Usually AUC stands for the area under the concentration-time curve, a measure of exposure. As a reminder, the bioavailability is the share of a dose that reaches the circulation, judged against a reference dose that is usually intravenous. As for `C[C@@H]1CN[C@@H](C2CC2)C(=O)N(C)[C@H](C)C(=O)N[C@H](Cc2ccc(F)cc2)C(=O)NCCCc2ccccc2O1.Cl.O` [ULIMORELIN HYDROCHLORIDE], affinity in series [1] was put at a Ki of 16 nM. Besides, the EC50 in series [2] stood at 29 nM; with Rattus norvegicus [10], 0.91 mg/kg. The figures for the Cmax in series [3] and in [8] were 390 nM and 1400 nM, respectively. The AUC(0-inf) in series [4] was 1.37 µM·h. The Papp A→B in series [5] was found to be 15 ×10⁻⁶ cm/s. In addition, in [6], the Papp B→A is 14 ×10⁻⁶ cm/s. Also, in series [7], the metabolised at […] was determined as 68%. Moreover, the IC50 against Cytochrome P450 3A4 was 2400 nM; at Cytochrome P450 2D6, 84000 nM; against Cytochrome P450 2C9, 66000 nM; on Cytochrome P450 2C19 it was > 100000 nM; against Cytochrome P450 1A2 it was > 100000 nM. For the same compound, the Activity entry with Salmonella typhimurium is reported as “Non-toxic”. Besides, the pKa in [9] amounted to 7.17. The compound also yielded a F with Cynomolgus monkey [11] of 24%. The AUC in the series on Cynomolgus monkey [12] amounted to 75.4 µM·min. The compound also returned a bioavailability in [13] of 24%. Moreover, in series [14], the dose excreted at 0.5 h is 95%.
Regarding `CCC[C@@H]1NCCOc2ccccc2/C=C/CNC(=O)[C@@H](Cc2ccccc2)NC(=O)CN(C)C1=O`, the affinity in series [1] corresponds to a Ki of 86 nM. Further, the EC50 in series [2] is 134 nM. Besides, the Ratio EC50 in series [15] was > 100.
For orientation: clearance means the volume of plasma or blood freed of the substance per unit of time. Take `C[C@@H]1C(=O)N[C@H](Cc2ccc(F)cc2)C(=O)NCCCc2ccc(F)cc2OCCN[C@@H](C2CC2)C(=O)N1C`: the Ki in series [1] worked out at 2.6 nM. Moreover, the EC50 in series [2] came to 27 nM; in the series with Rattus norvegicus [10], 1.2 mg/kg. Further, the Cmax in series [3] worked out at 900 nM; in series [8], 90 nM. In addition, the AUC(0-inf) in [4] is 1.67 µM·h. Moreover, the values for the half-life in series [16], in series [19] and in series [21] were 44 min, 41 min and 29 min, respectively. Moreover, the results for the Vd in series [17] and in [22] were 1.8 L/kg and 0.66 L/kg, respectively. Moreover, the figures for the clearance in series [18] and in [20] were 28 mL/min/kg and 20 mL/min/kg, respectively. Further, in series [5], the Papp A→B is 19.8 ×10⁻⁶ cm/s. The Papp B→A in series [6] was found to be 12.5 ×10⁻⁶ cm/s. Moreover, in series [7], the metabolised at […] was found to be 54%. The IC50 is 1200 nM against Cytochrome P450 3A4; 31000 nM against Cytochrome P450 2D6; > 100000 nM on Cytochrome P450 2C9; > 100000 nM at Cytochrome P450 2C19; > 100000 nM against Cytochrome P450 1A2. In addition, the F in the series with Cynomolgus monkey [11] is 7%. This compound also yielded an AUC in the series on Cynomolgus monkey [12] of 10.3 µM·min. For the same compound, the bioavailability in series [13] was found to be 36%.
For `C[C@@H]1C(=O)N[C@H](Cc2ccc(F)cc2)C(=O)NCCCc2ccccc2OC(C)(C)CN[C@@H](C2CC2)C(=O)N1C`, the Ki in [1] is 12 nM. In series [23], this compound came in with an Activity of 40%.
For the compound `CCCCCCCC(=O)OC[C@H](NC(=O)CNC(=O)[C@@H](N)CCCNC(=N)N)C(=O)N[C@@H](CO)C(=O)N[C@@H](Cc1ccccc1)C(=O)N[C@@H](CC(C)C)C(=O)N[C@@H](CO)C(=O)N1CCC[C@H]1C(=O)N[C@@H](CCC(=O)O)C(=O)N[C@@H](Cc1cnc[nH]1)C(=O)N[C@@H](CCC(N)=O)C(=O)N[C@@H](CCCCN)C(=O)N[C@@H](C)C(=O)N[C@@H](CCC(N)=O)C(=O)N[C@@H](CCC(N)=O)C(=O)N[C@@H](CCCNC(=N)N)C(=O)N[C@@H](CCCCN)C(=O)N[C@@H](CCC(=O)O)C(=O)N[C@@H](CO)C(=O)N[C@@H](CCCCN)C(=O)N[C@@H](CCCCN)C(=O)N1CCC[C@H]1C(=O)N1CCC[C@H]1C(=O)N[C@@H](C)C(=O)N[C@@H](CCCCN)C(=O)N[C@@H](CC(C)C)C(=O)N[C@@H](CCC(N)=O)C(=O)N1CCC[C@H]1C(=O)O` [GHRELIN], the EC50 in the series on Rattus norvegicus [10] worked out at 0.04 mg/kg. In addition, in the series on Rattus norvegicus [24], the result was inactive.
`CC[C@H](C)[C@@H]1NCCOc2ccccc2CCCNC(=O)[C@@H](Cc2ccc(Cl)cc2)NC(=O)[C@@H](C)N(C)C1=O` had a Ki in series [1] of 0.35 nM. Moreover, the values for the EC50 (in series [2]; with Rattus norvegicus [10]) were 20 nM and 0.39 mg/kg, respectively. The compound also gave a Cmax in series [3] of 60 nM. The area under the curve AUC(0-inf) in [4] was 0.0585 µM·h. The half-life in series [16] was 33 min; in [19] it was 5 min. Also, the Vd in series [17] stood at 3.2 L/kg. In series [5], the Papp A→B is 14 ×10⁻⁶ cm/s. The Papp B→A in [6] came out at 15 ×10⁻⁶ cm/s. Also, in series [7], the metabolised at […] came to 86%. Also, the result with Rattus norvegicus [24] was inactive. In series [13], this compound yielded a bioavailability of 3%.
